A selection: hits, their analogues and other compounds. The true share with any hit is near 2.3%.
TRPC4 inh: inhibitors of mouse TRPC4 channel; HEK293 TRPC4beta/mu-opioid, DAMGO-evoked Fluo4 calcium flux; stronger effect = lower value; Q9QUQ5; AID 2247; B-score at 10 µM; actives 0.39% (n = 300,000);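 active = B-score over 3 SD under the library average, no early fluorescence shift, positive overall ratio signal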
Target sequence (Q9QUQ5 whole entry, looked up): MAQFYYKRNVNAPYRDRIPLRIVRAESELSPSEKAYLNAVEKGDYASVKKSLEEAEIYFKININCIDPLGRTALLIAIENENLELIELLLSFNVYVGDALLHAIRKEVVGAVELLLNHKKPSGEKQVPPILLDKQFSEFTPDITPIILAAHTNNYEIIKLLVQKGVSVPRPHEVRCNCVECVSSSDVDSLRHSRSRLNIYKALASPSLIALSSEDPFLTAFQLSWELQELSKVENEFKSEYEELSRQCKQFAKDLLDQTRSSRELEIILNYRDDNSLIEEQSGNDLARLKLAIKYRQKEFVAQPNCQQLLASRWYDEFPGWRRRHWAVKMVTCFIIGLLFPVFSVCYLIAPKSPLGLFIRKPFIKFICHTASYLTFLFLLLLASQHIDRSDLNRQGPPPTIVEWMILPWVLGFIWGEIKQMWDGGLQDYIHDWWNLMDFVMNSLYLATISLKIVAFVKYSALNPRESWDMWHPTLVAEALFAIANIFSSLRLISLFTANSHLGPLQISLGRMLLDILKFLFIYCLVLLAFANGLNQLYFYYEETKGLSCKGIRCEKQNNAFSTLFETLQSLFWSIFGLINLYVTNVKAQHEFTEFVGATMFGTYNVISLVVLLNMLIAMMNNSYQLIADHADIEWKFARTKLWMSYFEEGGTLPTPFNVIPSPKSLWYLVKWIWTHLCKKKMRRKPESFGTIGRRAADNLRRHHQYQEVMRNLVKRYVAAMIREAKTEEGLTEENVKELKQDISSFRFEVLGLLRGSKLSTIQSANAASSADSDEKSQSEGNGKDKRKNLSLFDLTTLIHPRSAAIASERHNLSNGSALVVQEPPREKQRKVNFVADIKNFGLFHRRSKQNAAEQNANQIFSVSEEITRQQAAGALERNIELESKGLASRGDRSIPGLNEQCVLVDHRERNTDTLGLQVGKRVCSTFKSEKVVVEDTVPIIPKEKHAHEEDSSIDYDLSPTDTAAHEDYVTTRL
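Material: HEK293 cells with stable TRPC4beta plus mu-opioid receptor expression; probe or stimulus: DAMGO in two steps, submaximal then maximal; technique: Fluo4 calcium fluorescence by kinetic imaging, 5 s 1 Hz baseline; measure: integrated fluorescence ratio relative to baseline, converted to per-well B score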
TRPC6 inh: inhibitors of mouse TRPC6 channel; HEK293-TRPC6, membrane potential dye, ACh-evoked depolarization; stronger effect = lower value; B-score at 10 µM; actives 1.1% (n = 310,000);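 active = B-score under library mean minus 3 SD, initial fluorescence not abnormally high, positive integrated signal ratio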;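 note: B-score derived from integrated fluorescence ratio over the kinetic read; more negative B-score means stronger inhibition of depolarization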
TRPC6 activator: activators of mouse TRPC6 channel; Q61143; HEK293-TRPC6 membrane potential dye fluorescence; stronger effect = higher value; B-score at 10 µM; actives 0.13% (n = 310,000); AID 2550;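 active = B-score of the integrated fluorescence ratio above library mean plus 3 SD, and starting fluorescence ratio within library mean plus 5 SD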;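 note: higher score means more depolarization so channel activation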
TRPC4 act: opens the mouse TRPC4 cation channel | actives 0.49% (n = 310,000) | B-score at 10 µM | HEK293 TRPC4beta/mu-opioid, Fluo4 calcium fluorescence; stronger effect = higher value | AID 2237;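 active = B-score above 5 SD of library B-scores, and initial fluorescence ratio not above library mean plus 5 SD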;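 note: positive B-score marks a calcium rise read as TRPC4 activation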
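Assay system: HEK293 stable line with TRPC4beta plus mu-opioid receptor. Times: dye 45 min RT, read 110 s. Measured by: kinetic Fluo4 calcium fluorescence. Measure: B score of integrated ratio. Controls: assay buffer as low control, maximal DAMGO as high control.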
CR mimetic SO: caloric restriction mimetics inhibiting age-related superoxide in yeast; S. cerevisiae aged cells, superoxide DHE fluorescence; stronger effect = lower value; superoxide response (% of plate mean), % at 10 µM; actives 0.18% (n = 330,000);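 active = superoxide response under a set limit, about three screen SD below normal, cut at about 65% in these data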;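 note: yeast aged for seven days with compound at 30 °C before DHE staining; 100% = average MFI of all compound-treated wells on the plate with controls excluded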
TRPC4 potent: allosterically enhances the mouse TRPC4 cation channel. Q9QUQ5. HEK293 TRPC4beta/mu-opioid, DAMGO EC20, Fluo-4 Ca2+ flux; stronger effect = higher value. B-score at 10 µM. actives 0.42% (n = 310,000). AID 2227;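 active = B-score of calcium response area above 5 SD of library B-scores, with initial fluorescence ratio within 5 SD of library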;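 note: B-score of integrated fluorescence ratio over time as area under calcium response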
* hit, by the source's call; i = inactive; . = no result given.

SMILES | TRPC4 inh | TRPC6 inh | TRPC6 activator | TRPC4 act | CR mimetic SO | TRPC4 potent
Cc1ccc(Cl)cc1N1CCN(Cc2nc3c(c(=O)[nH]c(=O)n3C)n2Cc2ccccc2F)CC1 | i | i | i | i | 104 | 26*
CC(=O)Nc1nnc(Cc2ccccc2)s1 | i | i | i | i | 102 | i
CCOc1cccc2sc(N(CCN(CC)CC)C(=O)c3cccc(N4C(=O)CCC4=O)c3)nc12 | i | i | i | i | 96 | i
O=C(NCC(c1cccs1)N1CCOCC1)c1cc(-c2ccc(F)cc2)nc2ccccc12 (centres undefined) | i | i | i | i | 112 | i
CCN1CCN(c2cc(C)c3cc(NC(=S)N4CCN(c5ccccc5F)CC4)ccc3n2)CC1 | i | i | i | i | 102 | i
O=C(c1cccc(F)c1)N1CCN(C2CCCCC2)CC1 | i | i | i | i | 92 | i
O=S(=O)(NC1CCCCC1N1CCN(c2ccccc2F)CC1)c1ccc(Cl)cc1 (centres undefined) | i | i | i | i | 83 | 12*
O=[N+]([O-])c1cc(-c2ccc(/C=N/n3cnnc3)o2)ccc1Cl | i | -13* | i | i | 94 | i
COCCn1c(Cc2ccccc2)nnc1SCC(=O)Nc1oc(C)c2c(C)n[nH]c(=O)c12 | i | i | i | i | 112 | i
Cc1c(C(=O)N(Cc2cccs2)C2CCS(=O)(=O)C2)oc2ccccc12 (centres undefined) | i | i | i | 67* | 102 | i
COc1ccc(CC(=O)OCC(=O)NCC2CCCO2)cc1OC (centres undefined) | . | . | . | . | 151 | .
Cc1cc(C)n(S(=O)(=O)c2ccc(C(C)(C)C)cc2)n1 | i | -6.6* | i | i | 109 | i
CCOC(=O)CSc1nc2c(sc(=S)n2Cc2ccco2)c(=O)n1-c1ccccc1 | -6* | i | i | i | 97 | i
NC(=O)c1nsc(C(=O)N(Cc2ccco2)C(C(=O)NCC2CCCO2)c2ccc(F)cc2)c1N (centres undefined) | -6* | i | i | i | . | i
Cc1ccccc1NC(=S)NCC(c1cccnc1)N(C)C (centres undefined) | i | i | i | 136* | 106 | i
CCOC(=O)c1c(N)sc(C(O)(C(F)(F)F)C(F)(F)F)c1-c1ccc(F)cc1 | i | i | i | i | 119 | i
CC(C)(C)NC(=O)CSc1nnnn1C(C)(C)C | i | i | i | i | 79 | i
COc1ccc(CNCc2cc3c(cc2[N+](=O)[O-])OCO3)cc1 | i | -5.3* | i | i | 94 | i
CCCc1nc(N2CCOCC2)c(C#N)c2c1CCCC2 | i | i | i | i | 102 | i
O/N=C/c1ccccc1Oc1ccccc1 | i | i | i | i | 90 | i
Cc1cc(Cl)c(Cl)cc1S(=O)(=O)NCCCn1ccnc1 | i | i | i | i | 108 | 11*
Cc1nc2[nH]c(=S)n(C)c(=O)c2nc1C | i | i | i | i | 109 | i
O=C(Nc1ccccc1)c1cn2ccccc2n1 | i | i | i | i | 105 | i
CC(C)CNC(=S)Nc1ccc(S(N)(=O)=O)cc1 | i | i | i | i | 98 | i
O=C(c1sc2ccccc2c1Cl)N(Cc1ccco1)C1CCS(=O)(=O)C1 (centres undefined) | i | i | i | 59* | 94 | i
CC1=NNC(=O)/C1=C\c1cn(-c2ccccc2)nc1-c1ccccc1 | i | i | i | i | 128 | 10*
COc1ccc(C(CNC(=O)CCOc2ccccc2)N(C)C)cc1 (centres undefined) | i | i | i | 154* | 93 | i
CC(C)(C)CC(=O)Nc1nnc(C(F)(F)F)s1 | i | i | i | i | 95 | i
CCN(CC)CCSc1nc(O)c(C(C)C)c(=O)[nH]1 | i | i | i | 80* | 108 | 12*
